# High-throughput results: PubChem BioAssay, The Scripps Research Institute Molecular Screening Center
# NPY Y2 blocker: NPY-Y2 (human) receptor antagonism; P49146; NPY-Y2 expressing cells, antagonist mode; inhibition, % at 2.7 µM; 140,000 tested, 0.99% active; AID 793; in the data active means inhibition above about 17%;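 further: 0% = vehicle with agonist challenge and 100% = reference antagonist with challenge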
# NPY1 pot ag: potentiates or activates human NPY-Y1 receptor. P25929. activation, % at 3.6 µM. AID 1304. 220,000 tested, 0.37% active. NPY-Y1 expressing cells, potentiator/agonist activation; in the data active means activation above about 33%, passing the limit was not always enough;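 further: cells stimulated with NPY at EC10 then isoproterenol at EC100; 0% = low agonist plus stimulus and 100% = saturating agonist plus stimulus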
# Hsp70 act: transcriptional activators of Hsp70 | 200,000 tested, 0.04% active | activation, % at 10 µM | HeLa Hsp70 promoter luciferase reporter, luminescence; scaled: vehicle 0, proteasome-inhibitor control 100%;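 active means activation above the mean across all tested compounds plus 3 SD, cutoff set per campaign, cut at about 5.5% in these data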;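 further: 100% = MG132 at 30 µM as the positive control and 0% = DMSO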
# NPY-Y1 antag: NPY-Y1 (human) receptor antagonism. HEK293-CNG Y1 cells, membrane potential fluorescence; NPY at EC95, then isoproterenol. inhibition, % at 3.6 µM. 200,000 tested, 1% active;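 active means inhibition above the campaign mean inhibition of all tested compounds plus 3 SD, cut at about 20% in these data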;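 further: 0% = DMSO wells given NPY plus isoproterenol and 100% = isoproterenol alone without NPY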
#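 Benchmarks – high control isoproterenol alone, low control NPY with isoproterenol · Material – HEK293 Y1/CNG channel cell line · Times – dye 3 h, compound 60 min room temperature, stimulation 45 min · Probe or stimulus – NPY (25 nM), isoproterenol (1 µM), Ro 20-1724 (25 µM) · Evaluation – % inhibition of NPY effect · Signal – fluorescence, membrane potential probe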
# NPY2 pot ag: potentiates or activates human NPY-Y2 receptor; P49146; cells expressing NPY-Y2, potentiator/agonist read-out; activation, % at 3.6 µM; 220,000 tested, 0.45% active; in the data active means activation above about 27%;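 further: cells stimulated with NPY near EC25 plus isoproterenol at EC100; 0% = vehicle plus submaximal agonist and 100% = vehicle plus saturating agonist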
# Wee1 stabilizer: inhibitors of human Wee1 degradation | 220,000 tested, 1.2% active | reporter increase, % at 5 µM | HeLa Luc-Wee1K328M stability, luciferase luminescence; 100% = proteasome inhibitor MG132 effect;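 active means activation above the mean of all tested compounds plus 3 SD, set per screening run, cut at about 8.8% in these data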;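 further: cells exposed to compound for 20 h before luminescence read; 0% = DMSO alone and 100% = MG132 at 30 µM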
# Target sequence (P30291 whole entry K328M): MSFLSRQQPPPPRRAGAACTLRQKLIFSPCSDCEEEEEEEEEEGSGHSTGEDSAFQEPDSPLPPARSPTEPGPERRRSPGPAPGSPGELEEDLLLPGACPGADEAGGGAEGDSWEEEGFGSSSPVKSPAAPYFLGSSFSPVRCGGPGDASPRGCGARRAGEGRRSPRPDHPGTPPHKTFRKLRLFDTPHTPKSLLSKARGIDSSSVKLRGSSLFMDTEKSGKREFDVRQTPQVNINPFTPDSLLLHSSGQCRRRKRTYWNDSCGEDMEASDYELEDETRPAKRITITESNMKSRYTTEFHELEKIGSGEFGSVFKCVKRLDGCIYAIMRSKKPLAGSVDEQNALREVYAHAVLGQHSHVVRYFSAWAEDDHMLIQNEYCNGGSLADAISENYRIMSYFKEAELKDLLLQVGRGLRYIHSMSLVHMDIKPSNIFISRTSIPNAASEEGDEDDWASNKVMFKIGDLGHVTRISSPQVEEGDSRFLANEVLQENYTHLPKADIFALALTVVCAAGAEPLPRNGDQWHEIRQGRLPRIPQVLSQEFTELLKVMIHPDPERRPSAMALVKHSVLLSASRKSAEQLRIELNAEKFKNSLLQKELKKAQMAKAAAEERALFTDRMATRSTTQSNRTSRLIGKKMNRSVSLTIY
# NPY-Y2 pot conf: human NPY-Y2 potentiation or agonism, confirmation. cell-based NPY-Y2 potentiator/agonist assay. 450 tested, 20% active. activation, % at 3.6 µM. shares compounds with NPY2 pot ag. AID 1539; in the data active means activation above about 33%
# NPY-Y1 counter: counter-screen for NPY-Y2 potentiators or agonists: NPY-Y1 potentiators or agonists. Y1 HEK293-CNG cells, membrane potential fluorescence. 450 tested, 20% active. shares compounds with NPY2 pot ag. activation, % at 3.6 µM; in the data active means activation above about 45%;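 further: cells stimulated with submaximal NPY then isoproterenol with phosphodiesterase inhibitor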
# NPY-Y1 ag 2: human NPY-Y1 agonism as NPY-Y2 potentiator counter-screen. shares compounds with NPY2 pot ag. HEK293 Y1-CNGC, membrane potential fluorescence. activation, % at 3.6 µM. 450 tested, 37% active. AID 1702;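 active means activation above the mean of DMSO-only control wells plus 3 SD, cut at about 18% in these data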;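 further: cells stimulated with 1 µM isoproterenol plus the PDE inhibitor Ro 20-1724; 0% = isoproterenol with DMSO and no NPY and 100% = 40 nM NPY; Y1 agonists lower the membrane potential dye signal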
# CNGC inhibitor: blocks CNG channel activity, counter-screen for NPY-Y2 potentiators. AID 1703. 450 tested, 32% active. HEK293-CNG parental, isoproterenol cAMP, membrane potential fluorescence. shares compounds with NPY2 pot ag. inhibition, % at 3.6 µM;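 active means inhibition above the control-well mean plus 3 SD of those wells, cut at about 22% in these data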;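 further: 0% = DMSO with isoproterenol and 100% = DMSO without isoproterenol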
# NPY-Y2 ag 2: NPY-Y2 agonism, counter-screen for Y2 potentiators. shares compounds with NPY2 pot ag. HEK293 Y2/CNGC cells, membrane potential fluorescence, agonist mode. activation, % at 3.6 µM. 450 tested, 56% active. AID 1710;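 active means activation above the mean of solvent-only control wells plus 3 SD, cut at about 10% in these data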;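 further: cells stimulated by isoproterenol with no NPY added so direct agonism is tested; 0% = DMSO with isoproterenol alone and 100% = NPY at EC100 plus isoproterenol; agonism lowers probe fluorescence through less cAMP and CNG channel opening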
# An asterisk follows results filed as active; / = not tested or not shown. Rows were chosen to be rich in hits. Some 3% of all compounds tested hit in one or more screens of this group.
SMILES,NPY Y2 blocker,NPY1 pot ag,Hsp70 act,NPY-Y1 antag,NPY2 pot ag,Wee1 stabilizer,NPY-Y2 pot conf,NPY-Y1 counter,NPY-Y1 ag 2,CNGC inhibitor,NPY-Y2 ag 2
CN(CC1CCCO1)S(=O)(=O)c1ccc(C(=O)Nc2nc3cc4c(cc3s2)OCO4)cc1 (stereo not given),1,13,2,0,43*,-4,3,-9,-23,-12,7
CC1=C(C(=O)Nc2ccccn2)C(c2cn(C)nc2C)C2=C(CCCC2=O)N1 (stereo not given),/,-4,0,-4,7,2,/,/,/,/,/
COc1cc2c(cc1OC)CN(C(=O)c1ccc(OC)c(S(=O)(=O)N3CCOCC3)c1)CC2,-1,-22,0,8,1,-2,/,/,/,/,/
O=c1c(Cl)c(Cl)cnn1Cc1ccc(F)cc1,/,29,0,-4,15,-1,/,/,/,/,/
CCOC(=O)c1[nH]ncc1CN1CCCC(C(=O)c2ccc(C(C)(C)C)cc2)C1 (stereo not given),/,-3,0,-1,-7,-3,/,/,/,/,/
COc1ccccc1NS(=O)(=O)c1cccc(NC(=O)Nc2ccc(Cl)cc2)c1,/,19,0,-9,31*,1,30,38,30*,32*,31*
O=C(O)c1ccc(OCc2cn3ccccc3n2)cc1,/,9,/,/,101*,-1,2,7,-1,3,13*
O=[N+]([O-])c1cccc(-c2nnc(C3CC3)o2)c1,/,6,/,/,0,-2,/,/,/,/,/
COc1cccc(CNC(=O)CCC2CCCN(Cc3cc4ccccc4o3)C2)c1 (stereo not given),/,-12,0,12,2,1,/,/,/,/,/
O=C1c2ccccc2CN1CCSC(=S)N1CCOCC1,2,-34,0,0,-6,0,/,/,/,/,/
CC(C)N(C(=O)Cn1c(-c2ccccc2Cl)nc2ccccc21)c1ccccc1,5,-14,0,2,-3,2,/,/,/,/,/
CC(=O)C1=C(C)N(CC2CC2)C(=O)N[C@H]1c1ccc(Br)cc1,1,-13,0,-3,-2,4,/,/,/,/,/
Cc1ccc(NS(=O)(=O)c2cccc(C(=O)Nc3c(C)n(C)n(-c4ccccc4)c3=O)c2)cc1,/,-18,/,/,58*,1,-3,-2,-11,0,-1
CCCOc1ccc(Cc2c(Cl)nc(SC)nc2OC)cc1,6,12,0,3,9,3,/,/,/,/,/
COc1cccc(C2c3c(oc4ccccc4c3=O)C(=O)N2CCCN(C)C)c1OC (stereo not given),-2,10,0,1,-7,5,/,/,/,/,/
Cc1ccc(OC(C)C(=O)O)cc1C (stereo not given),4,-30,0,4,-6,-2,/,/,/,/,/
O=C(O)c1nccnc1C(=O)Nc1ccc(Oc2c(Cl)cccc2Cl)nc1,/,12,/,/,73*,3,-3,-2,-12,-8,0
COc1cc(C(=O)NNC2=CC(=O)CC(C)(C)C2)cc(OC)c1OC,2,32,0,-1,44*,-2,3,2,7,6,9
O=C(/C=C/c1cccc(C(F)(F)F)c1)Nc1cccc(C(F)(F)F)c1,-2,33,0,-12,36*,2,19,23,25*,33*,16*
COCCOC(=O)c1c(C)oc2ccc(NS(=O)(=O)c3ccccc3)cc12,5,-3,0,0,-13,5,/,/,/,/,/
O=[N+]([O-])c1ccccc1N/N=C/c1cccc(O)c1O,/,33,/,/,0,0,/,/,/,/,/
O=C(/C=C/c1ccc([N+](=O)[O-])cc1)NCCc1ccc(F)cc1,/,9,0,2,46*,5,0,-2,-5,-1,9
COC(=O)CCSc1cc(NCCOC(C)=O)c([N+](=O)[O-])c2nonc12,0,-7,0,-7,43*,-1,-2,-3,-6,4,-3
OCCN(CCO)c1ccc(C(c2ccccc2Cl)c2ccc(N(CCO)CCO)cc2Cl)c(Cl)c1,-3,39,0,-9,34*,-1,35*,47*,31*,37*,39*
CN(C)c1cccc2c1C(=O)c1ccccc1C2=O,-6,17,0,-5,33*,-2,34*,42,26*,26*,29*
SMILES,NPY Y2 blocker,NPY1 pot ag,Hsp70 act,NPY-Y1 antag,NPY2 pot ag,Wee1 stabilizer,NPY-Y2 pot conf,NPY-Y1 counter,NPY-Y1 ag 2,CNGC inhibitor,NPY-Y2 ag 2
CNC(=O)COC(=O)COc1ccc2c(C)cc(=O)oc2c1,/,3,0,1,5,-2,/,/,/,/,/
CC(C)NC(=S)N=Nc1c(O)[nH]c2ccc([N+](=O)[O-])cc12,/,23,0,-1,35*,-2,17,29,19*,17,22*
CC(C)C(=O)c1ccc(O)c(O)c1,/,3,/,/,-11,1,/,/,/,/,/
CCC(CC)COC(=O)C(C#N)c1nc2ccccc2nc1N1CCN(CC)CC1 (stereo not given),8,26,0,-2,31*,-1,52*,57*,33*,46*,64*
O=C(Nc1nnc(-c2ccco2)s1)C1CCCCC1,-1,-7,1,0,-3,0,/,/,/,/,/
N#CC(C#N)=C(Nc1ccc(F)cc1)SCc1cccc(F)c1,3,4,0,8,37*,3,-4,-37,-25,-17,2
Oc1ccccc1Nc1nc(NCc2ccccc2)c2ccccc2n1,/,0,0,4,36*,0,47*,56*,45*,48*,45*
COc1ccc(NS(=O)(=O)c2ccc(OC)c(N(C)S(=O)(=O)c3ccc(Cl)cc3)c2)cc1,3,-10,0,4,35*,-2,-2,-31,-22,-9,-3
N#CCCn1cc(C=O)c(-c2cccs2)n1,/,-29,0,3,-21,-1,/,/,/,/,/
COCCNC(=O)CN1C(=O)CSc2cc(S(=O)(=O)N3CCCCCC3)ccc21,1,-11,0,1,97*,5,-2,-10,-14,0,-7
COc1cc(OC)c(NC(=O)CCNS(=O)(=O)c2cc(Br)cnc2N)cc1Cl,-3,20,0,-4,48*,-3,9,22,14,14,5
